# High-throughput results deposited in PubChem BioAssay by Sanford-Burnham Center for Chemical Genomics.
# SENP8 block-1 – blocks the human protease SENP8. Q96LD8. purified SENP8, Z-RLRGG-aminoluciferin cleavage, luminescence. inhibition, % at 10 µM. 330,000 tested, 1.2% active. AID 2540; in the data active = inhibition above about 50%
# UBC13 polyUb – human UBC13 polyubiquitination inhibition. P61088. UBC13 polyubiquitin chain formation, TR-FRET. inhibition, % at 20 µM. 330,000 tested, 0.47% active; in the data active = inhibition above about 45%, passing the limit was not always enough
# Target sequence (P61088 whole entry, looked up): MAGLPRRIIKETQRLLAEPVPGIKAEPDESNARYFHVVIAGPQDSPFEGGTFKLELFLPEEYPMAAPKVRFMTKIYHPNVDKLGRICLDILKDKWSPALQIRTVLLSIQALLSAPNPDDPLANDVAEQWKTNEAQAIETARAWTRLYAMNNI
# SENP8 block-2 – SENP8 (human) protease inhibition; Q96LD8; recombinant SENP8, Nedd8 substrate fluorescence; inhibition, % at 20 µM; 360,000 tested, 0.64% active; in the data active = inhibition mostly above about 40%, no sharp cut-off; inactive = mostly below about 27%
# Apaf1 inhib – inhibitors of human Apaf-1 apoptosome | inhibition, % at 20 µM | 330,000 tested, 0.71% active | reconstituted apoptosome caspase-3 activity, DEVD-Rh110 fluorescence; active = inhibition of at least 40% at 20 µM;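 note: plate controls were DMSO wells for no effect and DEVD-CHO caspase inhibitor wells for full effect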
#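 System: reconstituted apoptosome with Apaf-1, cytochrome c, caspase-9, procaspase-3, dATP; Signal: Rh110 fluorescence intensity; Schedule: 30 min compound preincubation, 50 min activation, room temperature; Reagent: cytochrome c trigger plus (Z-DEVD)2-Rh110 caspase-3 substrate.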
# SENP7 block – SENP7 protease inhibition | Q9BQF6 | recombinant SENP7, Z-RLRGG-aminoluciferin luminescence, 40 min | inhibition, % at 5 µM | 330,000 tested, 1.5% active | AID 434973;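 active = inhibition above about 50% at the single test dose, limit read from the data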;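 note: plate controls were DMSO with enzyme for no effect and no enzyme buffer wells for full effect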
# Target sequence (Q9BQF6 706-1050 limits assumed): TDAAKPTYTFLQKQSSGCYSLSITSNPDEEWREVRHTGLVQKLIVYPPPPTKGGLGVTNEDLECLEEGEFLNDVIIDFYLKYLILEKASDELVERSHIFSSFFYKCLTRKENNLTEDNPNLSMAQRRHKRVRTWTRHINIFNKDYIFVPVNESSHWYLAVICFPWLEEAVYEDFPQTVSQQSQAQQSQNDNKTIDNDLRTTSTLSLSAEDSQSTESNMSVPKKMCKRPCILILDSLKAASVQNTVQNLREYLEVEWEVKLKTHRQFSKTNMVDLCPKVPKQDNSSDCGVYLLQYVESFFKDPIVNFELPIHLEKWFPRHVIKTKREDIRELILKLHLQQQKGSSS
# SENP6 inh – inhibitors of human SENP6 protease. Q9GZR1. Recombinant SENP6 catalytic domain, aminoluciferin luminescence. inhibition, % at 10 µM. 330,000 tested, 1.8% active;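 active = inhibition above about 50% at the single tested dose, limit read from the data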;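 note: plate controls were DMSO wells with enzyme for no effect and DMSO wells lacking enzyme for full effect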
# Active calls of the source: *; ? = inconclusive; nt = no result given. The list is not random: actives were taken first. Their share in the collection is about 3%.
SMILES,SENP8 block-1,UBC13 polyUb,SENP8 block-2,Apaf1 inhib,SENP7 block,SENP6 inh
O=C1C(NS(=O)(=O)c2cccs2)=C(N2CCOCC2)C(=O)c2ccccc21,1,-71,42*,12,6,-13
O=C(O)CC1c2ccccc2CCN1S(=O)(=O)c1ccccc1 (centres undefined),-1,7,18,-5,3,-3
CN(C)c1ccc(C=C2SC(=S)N(Cc3ccco3)C2=O)cc1,nt,nt,48*,nt,nt,nt
CCOC(=O)c1ccc(N=Nc2c(C)c(C#N)c(O)[nH]c2=O)cc1,94*,-128,25,-4,98*,92*
CCCC(=O)NCc1ccc2c(c1)cc(C)n2C,-8,36,-38,-1,-1,-4
NC(=S)N=Nc1c(O)[nH]c2c(Br)cc(Br)cc12,-9,-4,52*,20,-8,-23
CCN(CC(=O)Nc1cc(S(=O)(=O)N2CCOCC2)ccc1C)Cc1ccccc1,8,-1,-3,14,4,6
Cc1ccc(N=Cc2cc(Cc3ccccc3Cl)cc([N+](=O)[O-])c2O)c(O)c1,10,-45,52*,29,-8,17
CC[C@H](C)[C@@H](C(=O)NCCCCCCCCCCC(=O)N1CCN(C(=O)OC(C)(C)C)CC1)n1cc(CCCCN=C(NC(=O)OC(C)(C)C)NC(=O)OC(C)(C)C)nn1,-7,71*,nt,56*,5,-8
COc1ccc(C(CCN2CCCC(C)C2)c2c(OC)cc(OC)c3c(C)cc(=O)oc23)cc1 (centres undefined),-6,25,-494,20,-2,-12
O=C(/C=C/c1ccccc1)NCCSc1ccc(Cl)cc1,-1,10,40*,18,12,-12
CCOc1ccc(N(C(C)C(=O)N2CCCCCC2)S(C)(=O)=O)cc1 (centres undefined),-1,5,2,-11,-13,13
CC(=O)Nc1ccc(N/C=C/C(=O)c2ccc(Cl)cc2)cc1,1,-4,-64,14,-1,-10
O=[N+]([O-])/C(Cl)=C(/NCCO)C(Cl)=C(Cl)Cl,nt,nt,18,nt,nt,nt
Cc1ccc(NC(=O)CCC(=O)Nc2ccc(C)cc2)cc1,7,-12,10,-4,-5,-10
COc1cc(NCCCC(C)N)c2ncccc2c1 (centres undefined),nt,nt,57*,nt,nt,nt
Cc1ccc(C(=O)N2C(=O)c3cccc(N)c3C2=O)o1,-2,2,-108,-2,4,82*
CCCCNc1ccc2nsnc2c1[N+](=O)[O-],-4,-22,11,38,20,67*
COc1cccc(N=Nc2c(N)[nH]n3c(=O)cc(-c4ccccc4)nc23)c1,16,-72,65*,37,12,23
Cc1cccc(C(=O)Nc2cccc(NC(=O)c3ccccc3)c2)c1,4,2,13,3,-4,20
COc1cc(C2C3=C(COC3=O)Oc3cc4c(cc32)OCO4)cc(OC)c1OC (centres undefined),nt,nt,44*,nt,nt,nt
CC(C)(C)OC(=O)[C@H](CCCCN)NC(=O)c1nc[nH]c1C(=O)N[C@@H](CCCCN)C(=O)OC(C)(C)C,3,7,14,13,-1,0
CC(/C=C(\NC(=O)c1ccccc1)C(=O)N=Nc1c(O)[nH]c2ccc(C)cc12)=C\c1ccccc1,-1,-28,51*,6,3,-8
COc1cc2c(cc1OC)C(C)N(C(=O)c1cc3c(=O)oc4ccc(C)cc4c3s1)CC2 (centres undefined),5,47*,6,11,-1,-10
Cc1ccc2cccc(NC3OC(=O)c4ccccc43)c2n1 (centres undefined),22,-42,10,8,36,51*
SMILES,SENP8 block-1,UBC13 polyUb,SENP8 block-2,Apaf1 inhib,SENP7 block,SENP6 inh
CC(C)Cn1[nH]c2c3c(ccc2c1=O)C(=O)c1ccccc1C3=O,7,-267,43*,16,7,27
O=C(N/N=C/c1c[nH]c2ccccc12)c1sc2ccccc2c1Cl,52*,-7,9,19,36,65*
CC1(OC(=O)C2CCCC2)C(=O)C=C2C=C(c3ccsc3)N(C3CC3)C=C2C1=O (centres undefined),-1,-60,-35,37,-11,17
CC(=O)NC(c1ccco1)c1cc(Cl)c2cccnc2c1O (centres undefined),nt,nt,23,nt,nt,nt
CC1CCN(c2ccc3nnc(CCC(=O)Nc4ccc(F)c(F)c4)n3n2)CC1,-2,?,-42,-6,0,-17
CC(C)NC(=O)c1cc(C2CCCCN2S(=O)(=O)c2ccc(F)cc2F)on1 (centres undefined),nt,nt,6,nt,nt,nt
CC1=NN(c2ccc([N+](=O)[O-])cc2)C(=O)C1,nt,nt,71*,nt,nt,nt
Cc1cc(N)ccc1N1CCCC1,2,-1,30,65*,3,2
COc1ccc(CCNS(=O)(=O)c2ccc(Br)s2)cc1,nt,nt,-3,nt,nt,nt
O=C(Nc1oc2ccccc2c(=O)c1-c1ccc(Br)cc1)c1ccco1,-3,-3,-13,3,5,8
COc1cc(/C=N/NS(=O)(=O)c2ccc(C)c([N+](=O)[O-])c2)cc([N+](=O)[O-])c1O,3,-52,41*,0,-4,1
CCN(CC(=O)Nc1ccccc1OC)C(=O)CN1C(=O)NC(C)(c2ccc(C)cc2)C1=O (centres undefined),9,7,4,1,13,-15
O=C(Nc1nc2ccc([N+](=O)[O-])cc2s1)c1ccco1,75*,-12,nt,-11,40,83*
CN1CCSc2ccc(C(=O)Nc3cccc(F)c3)cc21,83*,30,-418,-24,90*,94*
CCOC(=O)C1CCCN(C(=O)c2cc(S(=O)(=O)N3CCCCCC3)ccc2OC)C1 (centres undefined),-1,36,0,49*,-1,-4
CCCCCCN1C[C@@H](O)[C@H](n2cc(C3CC3)nn2)C[C@@H]1c1ccccc1,nt,nt,-3,nt,nt,nt
CCOC(=O)c1c(CN2CCN(c3ccccc3)CC2)oc2cc(Br)c(O)cc12,-4,-6,26,17,-7,5
